Inhibition and IC50 data for 24 compounds are collected here from ChEMBL document CHEMBL1124786, “Potent, low molecular weight renin inhibitors containing a C-terminal heterocycle: hydrogen bonding at the active site” (J Med Chem, 1990).

The term inhibition denotes the drop in the measured response relative to a control, in per cent. Read a high inhibition as a strong effect. One may read the IC50 as the concentration needed to halve the response being measured. A higher IC50 goes with lower potency.

The target in experiment [1] is T1, Cathepsin D (Bos taurus) (UniProt P80209).
T1 sequence (whole entry): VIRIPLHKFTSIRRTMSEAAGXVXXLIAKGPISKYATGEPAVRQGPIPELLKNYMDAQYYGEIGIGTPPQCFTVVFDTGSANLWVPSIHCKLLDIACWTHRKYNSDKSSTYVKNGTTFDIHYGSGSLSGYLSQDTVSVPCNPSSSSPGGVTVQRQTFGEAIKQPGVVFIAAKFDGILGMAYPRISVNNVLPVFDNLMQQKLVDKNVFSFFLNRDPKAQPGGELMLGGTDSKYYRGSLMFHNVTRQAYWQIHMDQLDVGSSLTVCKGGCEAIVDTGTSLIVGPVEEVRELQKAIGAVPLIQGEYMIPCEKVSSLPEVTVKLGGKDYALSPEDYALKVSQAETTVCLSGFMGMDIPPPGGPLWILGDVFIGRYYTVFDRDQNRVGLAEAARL
The experiment can be described thus: Percent inhibition against bovine Cathepsin D at a concentration of 1 x 10 e-5 M and pH 3.

The next experiment deals with Pepsin A (Sus scrofa) (UniProt P00791). The experiment can be described thus: Percent inhibition against porcine pepsin at a concentration of 1 x 10 e-5 M and pH 2.
Chain of Pepsin A (Sus scrofa) (P00791 60-385 limits assumed): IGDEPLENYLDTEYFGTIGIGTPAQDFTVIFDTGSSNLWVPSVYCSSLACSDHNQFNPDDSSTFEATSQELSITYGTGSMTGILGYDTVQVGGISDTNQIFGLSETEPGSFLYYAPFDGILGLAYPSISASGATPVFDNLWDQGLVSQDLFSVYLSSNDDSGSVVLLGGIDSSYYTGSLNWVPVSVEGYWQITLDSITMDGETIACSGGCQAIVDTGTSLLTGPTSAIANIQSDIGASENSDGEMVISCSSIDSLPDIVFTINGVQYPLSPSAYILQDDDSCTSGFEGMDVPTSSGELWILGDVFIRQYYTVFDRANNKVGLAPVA
Experiment [2] concerns the target T2, Renin (Homo sapiens, UniProt P00797).
T2 sequence (P00797 whole entry): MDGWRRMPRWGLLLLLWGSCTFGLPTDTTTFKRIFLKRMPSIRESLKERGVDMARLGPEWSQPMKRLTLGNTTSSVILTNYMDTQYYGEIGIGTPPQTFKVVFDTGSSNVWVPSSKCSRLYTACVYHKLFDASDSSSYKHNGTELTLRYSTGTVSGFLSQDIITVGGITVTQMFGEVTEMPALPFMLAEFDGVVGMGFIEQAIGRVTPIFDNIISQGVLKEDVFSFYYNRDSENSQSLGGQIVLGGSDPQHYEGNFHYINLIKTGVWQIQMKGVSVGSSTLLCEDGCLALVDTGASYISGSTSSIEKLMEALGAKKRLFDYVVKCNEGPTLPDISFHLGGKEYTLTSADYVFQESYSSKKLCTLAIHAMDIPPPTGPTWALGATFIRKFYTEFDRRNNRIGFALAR
Kind of experiment: In vitro inhibition of purified human renal renin. The gist of the method:
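The enzyme was human renal renin, purified and tested at pH 6.0. The read-out is IC50 in nM.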

Experiment [3] addresses T2, Renin. Kind of experiment: In vitro inhibition of human plasma renin. In kind it is cell-free. The gist of the method: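 Renin activity was measured in human plasma at pH 7.4, and the result is reported as IC50 in nM.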
Experiment [4] has as its target T1, Cathepsin D (Bos taurus). Kind of experiment: Percent inhibition against bovine cathepsin D at a concentration of 1 x 10 e-5 M and pH 3.

With `CC(C)C[C@H](O)[C@H](O)[C@H](CC1CCCCC1)NC(=O)[C@H](Cc1c[nH]cn1)NC(=O)[C@H](Cc1ccccc1)NC(=O)OC(C)(C)C`, the inhibition against Cathepsin D (Bos taurus) [1] and on Pepsin A (Sus scrofa) was 0% in each case.

Consider `CC(C)(C)OC(=O)N[C@@H](Cc1ccccc1)C(=O)N[C@@H](Cc1c[nH]cn1)C(=O)N[C@@H](CC1CCCCC1)[C@@H](O)[C@@H]1CCNC(=O)O1`, for which the IC50 on Renin [2] amounted to 3.1 nM; on Renin [3] it was 29 nM.

With `CC(C)(C)OC(=O)N[C@@H](Cc1ccccc1)C(=O)N[C@@H](Cc1cnc[nH]1)C(=O)N[C@@H](CC1CCCCC1)[C@@H](O)[C@@H](O)CNC=O`, the IC50 amounted to 8 nM against Renin [2] and 63 nM against Renin [3].

Regarding `CCN1C[C@@H]([C@H](O)[C@H](CC2CCCCC2)NC(=O)[C@H](Cc2cnc[nH]2)NC(=O)[C@H](Cc2ccccc2)NC(=O)OC(C)(C)C)NC1=O`, the IC50 on Renin [2] is 1.2 nM; against Renin [3], 11 nM.

Take `CCON1C[C@@H]([C@H](O)[C@H](CC2CCCCC2)NC(=O)[C@H](Cc2cnc[nH]2)NC(=O)[C@H](Cc2ccccc2)NC(=O)OC(C)(C)C)OC1=O`: the values for the IC50 on Renin [2] and against Renin [3] were 1.3 nM and 17 nM, respectively.

For the compound `CC(C)ON1C[C@@H]([C@H](O)[C@H](CC2CCCCC2)NC(=O)[C@H](Cc2c[nH]cn2)NC(=O)[C@H](Cc2ccccc2)NC(=O)OC(C)(C)C)OC1=O`, the IC50 was 1.4 nM on Renin [2] and 26 nM at Renin [3].

As to `CON1C[C@@H]([C@H](O)[C@H](CC2CCCCC2)NC(=O)[C@H](Cc2cnc[nH]2)NC(=O)[C@H](Cc2ccccc2)NC(=O)OC(C)(C)C)OC1=O`, the IC50 on Renin [2] turned out to be 0.9 nM; on Renin [3], 9.2 nM.

Turning to `CC(C)(C)OC(=O)N[C@@H](Cc1ccccc1)C(=O)N[C@@H](Cc1cnc[nH]1)C(=O)N[C@@H](CC1CCCCC1)[C@@H](O)[C@@H]1CNC(=O)O1`, the IC50 was 4.7 nM on Renin [2] and 25 nM at Renin [3].

Take `CC(C)N1C[C@@H]([C@H](O)[C@H](CC2CCCCC2)NC(=O)[C@H](Cc2cnc[nH]2)NC(=O)[C@H](Cc2ccccc2)NC(=O)OC(C)(C)C)OC1=O`: the half-inhibitory concentration (IC50) against Renin [2] was found to be 0.84 nM; on Renin [3], 8.2 nM.

For `C[C@@H]1CO[C@H]([C@H](O)[C@H](CC2CCCCC2)NC(=O)[C@H](Cc2c[nH]cn2)NC(=O)[C@H](Cc2ccccc2)NC(=O)OC(C)(C)C)C1`, the figures for the inhibition against Cathepsin D (Bos taurus) [1] and against Pepsin A (Sus scrofa) were 9% and 2%, respectively. The IC50 is 1.2 nM against Renin [2] and 3 nM against Renin [3].

`CC(C)(C)OC(=O)N[C@@H](Cc1ccccc1)C(=O)N[C@@H](Cc1cnc[nH]1)C(=O)N[C@@H](CC1CCCCC1)[C@@H](O)[C@@H]1CC(C)(C)C(=O)O1`: the results for the IC50 on Renin [2] and against Renin [3] were 0.89 nM and 2.8 nM, respectively.

With `C[C@H]1C[C@@H]([C@H](O)[C@H](CC2CCCCC2)NC(=O)[C@H](Cc2c[nH]cn2)NC(=O)[C@H](Cc2ccccc2)NC(=O)OC(C)(C)C)OC1=O`, the figures for the IC50 at Renin [2] and against Renin [3] were 0.32 nM and 2.3 nM, respectively.

In the case of `CCN1C[C@@H]([C@H](O)[C@H](CC2CCCCC2)NC(=O)[C@H](Cc2cnc[nH]2)NC(=O)[C@H](Cc2ccccc2)NC(=O)OC(C)(C)C)OC1=O`, the IC50 against Renin [2] was determined as 0.63 nM; on Renin [3], 2.8 nM.

For `CC(C)CN1C[C@@H]([C@H](O)[C@H](CC2CCCCC2)NC(=O)[C@H](Cc2cnc[nH]2)NC(=O)[C@H](Cc2ccccc2)NC(=O)OC(C)(C)C)OC1=O`, the figures for the IC50 against Renin [2] and against Renin [3] were 3 nM and 21 nM, respectively.

On to `CC(C)(C)OC(=O)N[C@@H](Cc1ccccc1)C(=O)N[C@@H](Cc1cnc[nH]1)C(=O)N[C@@H](CC1CCCCC1)[C@@H](O)[C@@H](O)CN=[N+]=[N-]`, for which the IC50 on Renin [3] turned out to be 9 nM.

In the case of `CCN1C[C@@H]([C@H](O)[C@H](CC2CCCCC2)NC(=O)[C@H](Cc2cnc[nH]2)NC(=O)[C@H](Cc2ccccc2)NC(=O)OC(C)(C)C)NS1(=O)=O`, the IC50 against Renin [2] is 1.4 nM; against Renin [3] it was 13 nM.

For the compound `CCCN1C[C@@H]([C@H](O)[C@H](CC2CCCCC2)NC(=O)[C@H](Cc2cnc[nH]2)NC(=O)[C@H](Cc2ccccc2)NC(=O)OC(C)(C)C)OC1=O`, the IC50 came out at 1 nM at Renin [2] and 12 nM against Renin [3].

For `CON1C[C@@H]([C@H](O)[C@H](CC2CCCCC2)NC(=O)[C@H](Cc2c[nH]cn2)NC(=O)[C@H](Cc2ccccc2)NC(=O)OC(C)(C)C)OC1=O`, the inhibition on Cathepsin D (Bos taurus) [4] and against Pepsin A (Sus scrofa) was 0% throughout.

`CC(C)(C)OC(=O)N[C@@H](Cc1ccccc1)C(=O)N[C@@H](Cc1c[nH]cn1)C(=O)N[C@@H](CC1CCCCC1)[C@@H](O)[C@@H]1CN(CCO)C(=O)O1`: the IC50 came to 0.7 nM against Renin [2] and 7.4 nM on Renin [3].

In the case of `CN1C[C@@H]([C@H](O)[C@H](CC2CCCCC2)NC(=O)[C@H](Cc2c[nH]cn2)NC(=O)[C@H](Cc2ccccc2)NC(=O)OC(C)(C)C)OC1=O`, the values for the IC50 on Renin [2] and at Renin [3] were 1.4 nM and 8.8 nM, respectively.

With `C=C1C[C@@H]([C@H](O)[C@H](CC2CCCCC2)NC(=O)[C@H](Cc2c[nH]cn2)NC(=O)[C@H](Cc2ccccc2)NC(=O)OC(C)(C)C)OC1=O`, the figures for the concentration for half-maximal inhibition (IC50) against Renin [2] and against Renin [3] were 0.71 nM and 21 nM, respectively.

For the compound `CCN1C[C@@H]([C@H](O)[C@H](CC2CCCCC2)NC(=O)[C@H](Cc2c[nH]cn2)NC(=O)[C@H](Cc2ccccc2)NC(=O)OC(C)(C)C)OC1=O`, the inhibition against Cathepsin D (Bos taurus) [4] was found to be 21%; on Pepsin A (Sus scrofa), 0%.

With `CON1CC([C@H](O)[C@@H](CC2CCCCC2)NC(=O)[C@H](Cc2c[nH]cn2)NC(=O)[C@H](Cc2ccccc2)NC(=O)OC(C)(C)C)OC1=O` (single isomer, unassigned), it took 43 nM to reach half-maximal inhibition against Renin [2] (IC50).

`CC(C)(C)OC(=O)N[C@@H](Cc1ccccc1)C(=O)N[C@@H](Cc1c[nH]cn1)C(=O)N[C@@H](CC1CCCCC1)[C@@H](O)[C@@H](O)CN=[N+]=[N-]`: the inhibition against Cathepsin D (Bos taurus) [1] and on Pepsin A (Sus scrofa) was 0% in each case.
